Shown are actives, neighbours in structure and some others; about 29% of the full set was active somewhere.
CYP2C9 activ – human CYP2C9 activators, primary screen, biochemical, luminescence; recombinant CYP2C9, luciferin-H conversion; hits give high values; factor 1 = untreated enzyme, 0 = blocked; activation factor at 5 µM; 96,000 tested, 1.4% active;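 active = activation factor of 2 or more for CYP2C9 at a 5 µM dose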;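 also: 0 = sulfaphenazole-blocked wells and 1 = vehicle-only wells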
Target sequence (P11712 whole entry, looked up): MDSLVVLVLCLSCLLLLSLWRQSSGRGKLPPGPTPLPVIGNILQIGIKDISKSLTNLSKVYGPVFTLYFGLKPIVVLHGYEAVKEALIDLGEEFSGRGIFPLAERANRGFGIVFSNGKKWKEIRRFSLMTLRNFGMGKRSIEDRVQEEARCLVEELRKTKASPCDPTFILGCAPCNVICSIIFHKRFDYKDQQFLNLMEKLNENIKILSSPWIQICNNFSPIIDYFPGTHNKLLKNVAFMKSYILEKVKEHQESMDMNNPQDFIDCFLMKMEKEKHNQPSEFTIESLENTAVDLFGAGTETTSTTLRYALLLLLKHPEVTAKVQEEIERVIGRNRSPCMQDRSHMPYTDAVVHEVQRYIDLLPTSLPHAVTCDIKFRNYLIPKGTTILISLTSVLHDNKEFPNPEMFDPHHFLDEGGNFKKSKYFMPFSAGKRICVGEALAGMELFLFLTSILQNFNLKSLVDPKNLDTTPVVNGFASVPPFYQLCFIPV
tolC growth inh – growth inhibitors of E. coli tolC mutant, primary screen, strain BW25113 ΔtolC::kan, 384-well; growth inhibition, % at 10 µM (by protocol); 65,000 tested, 2.2% active; OD615;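 active = growth inhibition at or above a cutoff equal to the mean over every tested compound plus 3 SD, cut at about 60% in these data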;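 also: growth measured after 20 h incubation at 37 °C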
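Test system: E. coli BW25113 ΔtolC::kan bacteria | Medium: Kanamycin-containing LB broth (50 µg/mL) | Dosing: One dose of 10 µM final | Times: 20 h incubation with compound, 37 °C | Detection: Optical density read at 615 nm | Read-out basis: Percent growth inhibition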
CYP2C19 inh – blockers of cytochrome P450 2C19 activity – biochemical, luminescence, ADME assay, primary screen | CYP2C19 Supersomes, luciferin-H EGE luminescence, 30 min | 96,000 tested, 21% active | AID 778, 2007 | inhibition, % at 5 µM | P33261;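 active = CYP2C19 inhibition above a set limit at 5 µM in the primary screen, cut at about 50% in these data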;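 also: plate controls were negative control wells for no effect and 2.5 mM tranylcypromine positive control for full effect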
Ecoli WT expand – growth inhibitors of wild-type E. coli, primary screen, strain BW25113, expanded library, OD600 | OD600 absorbance | growth inhibition, % at 100 µM | 98,000 tested, 0.15% active;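 active = growth inhibition above about 50% at one test dose, limit read from the data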;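 also: growth measured after 20 h incubation at 37 °C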
CYP2C19 activ – human CYP2C19 activators, primary screen, biochemical, luminescence. activation factor at 5 µM. 96,000 tested, under 10 active. recombinant CYP2C19, luciferin-H EGE luminescence; hits give high values; 0 = fully inhibited enzyme, 1 = untreated enzyme;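 active = activation factor of at least 2 at 5 µM in the primary screen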;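 also: 0 = wells with 2.5 mM tranylcypromine and 1 = vehicle-only wells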
CYP2C9 inh – blockers of cytochrome P450 2C9 activity – biochemical, luminescence, ADME assay, primary screen; P11712; CYP2C9 Supersomes, luciferin-H conversion; inhibition, % at 5 µM; 96,000 tested, 20% active; AID 777, 2007;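 active = blocking of liver enzyme CYP2C9 beyond about 50% at 5 µM, limit read from the data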
* hit, by the source's call; . = no result given.

SMILES	CYP2C9 activ	tolC growth inh	CYP2C19 inh	Ecoli WT expand	CYP2C19 activ	CYP2C9 inh
CCN(CC#CCC1(O)c2ccccc2-c2ccccc21)C(C)C	0.8	.	29	4	0.7	19
COc1ccc(C(=O)N2c3ccc(F)cc3CCC2C)cc1OC (stereo not given)	1	22	-2	-15	1	2
COc1ccc(S(=O)(=O)NC(C(C)C)C(C)C)cc1OC	.	-3	.	4	.	.
CC(Sc1ccc(Cl)cc1)C(=O)Nc1ccccc1C(=O)N1CCOCC1 (stereo not given)	1.1	.	-5	-2	1.1	-10
O=C(Nc1ccc(S(=O)(=O)Nc2nccs2)cc1)C1CCCCC1	1	11	-16	1	1.2	1
COc1ccc(-c2nc(C#N)c(NCCc3ccccc3)o2)cc1OC	0.1	29	80*	-3	0.2	93*
O=C(O)c1cc(O)ccc1-c1ccc(O)cc1	1.2	.	11	-2	0.9	-19
CC(=O)CCc1c(C)[nH]c2ccccc2c1=O	2.2*	-10	-7	14	1.1	-117
c1ccc(C(Cc2nc(-c3ccncc3)no2)c2ccccc2)cc1	0.1	41	98*	8	0	90*
O=C1OCc2cc(NS(=O)(=O)c3cccs3)ccc21	0.1	-1	76*	8	0.2	89*
Cc1ccc(NC(=O)COC(=O)CCC(=O)c2cccs2)cc1S(=O)(=O)N1CCOCC1	0.5	.	32	-3	0.7	53*
Cc1ccc(OCC(=O)Nc2ccc(-c3nc4ncccc4o3)cc2)c(C)c1	0.5	7	63*	4	0.4	46
c1ccc(Cn2nnc3c(NCC4CCCO4)ncnc32)cc1 (stereo not given)	2.4*	-5	33	0	0.7	-138
CC(C)Oc1ccc(C(=O)Nc2ccccc2N2CCCC2)cc1	0.6	.	31	-1	0.7	37
CCCn1nnnc1-c1cccc(Cl)c1	0.9	.	39	9	0.6	10
CNS(=O)(=O)c1cnccc1N1CCN(c2cccc(C(F)(F)F)c2)CC1	0.5	.	77*	12	0.2	47
CCOC(=O)C1CN(S(=O)(=O)c2ccc(OC)cc2)c2cc(S(=O)(=O)CC)ccc2O1 (stereo not given)	0.4	.	50*	2	0.5	58*
CCC(=NCc1ccccc1)C1=C(O)C(C(=O)OC)C(C)(C)CC1=O (stereo not given)	0.1	-9	97*	-4	0	86*
COc1ccc(-c2ccc(/C=C3\C(=O)N(c4ccccc4)N=C3c3ccccc3)o2)c([N+](=O)[O-])c1	0.3	.	56*	-22	0.4	71*
COc1cccc(NC(=O)c2oc3ccccc3c2NC(=O)C(C)(C)C)c1	0.2	18	8	-25	0.9	81*
O=P1(O)C=C(c2ccccc2)NC(c2ccccc2)=C1	1	-8	-1	0	1	-1
N#Cc1nc(-c2ccco2)oc1N1CCCC1	1.2	-6	15	2	0.9	-24
COc1ccc(/C=N/N=C2/NC(=O)C(c3ccccc3)(c3ccccc3)S2)cc1	0.2	.	5	-9	0.9	82*
CCSc1cc(C2C(C#N)=C(N)OC(C)=C2C(=O)OC)c(C)o1 (stereo not given)	0.2	2	90*	11	0.1	81*
O=C(Nc1ccc(N2CCOCC2)cc1)c1cccc(S(=O)(=O)N2CCCCC2)c1	0.9	.	2	-6	1	10
SMILES	CYP2C9 activ	tolC growth inh	CYP2C19 inh	Ecoli WT expand	CYP2C19 activ	CYP2C9 inh
CN(C)S(=O)(=O)c1ccc(S(=O)(=O)N2CCCC2)cc1	1	.	62*	4	0.4	1
COc1ccc(S(=O)(=O)N2CCC(C)CC2)cc1Br	2.9*	18	71*	-2	0.3	-194
CCOC(=O)c1[nH]c(C)c(C(=O)C(C)C)c1C	0.9	.	51*	0	0.5	14
CCc1ccc(N/C(SCc2ccccc2C)=C(/C#N)C(=O)NCc2ccco2)cc1	0.4	.	57*	-18	0.4	64*
O=C(NCc1ccco1)C(NS(=O)(=O)c1cccc2nsnc12)c1ccccc1 (stereo not given)	0.6	5	2	-7	1	36
COc1ccc(S(=O)(=O)Nc2cc(C)nn2-c2ccccc2)cc1	0	.	18	2	0.8	98*
Cc1cccc(N(C)c2cc(C)nc3nc(C)nn23)c1	.	-2	.	-17	.	.
C=CCOC(=O)C1=C(C)NC(SCC(=O)Nc2nccs2)=C(C#N)C1c1cccs1 (stereo not given)	0.8	.	17	-10	0.8	16
Cc1ccccc1NC(=O)CC1S/C(=N/c2nccs2)N(C)C1=O (stereo not given)	0	.	90*	-2	0.1	98*
Cn1nnc(NC(=O)COc2ccc(C3CCCCC3)cc2)n1	0.5	36	39	0	0.6	53*
CCCCNC(=O)CC1SC(=NCC)N(CC)C1=O (stereo not given)	1.7	.	37	-5	0.6	-74
CC(C)(C)c1nn(-c2ccccc2)c2[nH]c(=O)c(CNc3ccc4c(c3)OCCO4)cc12	0.9	.	6	-12	0.9	8
CCOCCn1c(SCc2c(F)cccc2Cl)nc2c1c(=O)[nH]c(=O)n2C	0.9	3	22	-3	0.8	6
COc1ccc(-c2cnc(N)n2CC2CCCO2)cc1 (stereo not given)	1	64*	-12	14	1.1	-3
COc1ccccc1C(=O)NCCCN1CCCC1=O	1.1	-11	-5	1	1.1	-6
Cc1sc2nc(SCC(=O)OC(C)C)n(C)c(=O)c2c1C	0.6	0	18	-13	0.8	38
CCN(c1ccc(OC)cc1)c1ncnc2nc[nH]c12	1.1	.	-10	5	1.1	-8
Cc1ccc2occ(C(c3nnnn3Cc3ccccc3)N3CCOCC3)c(=O)c2c1 (stereo not given)	0.7	-2	31	9	0.7	28
O=C(CN1CCOCC1)Nc1ccccc1NC(=O)C1CCN(c2ncccn2)CC1	0.9	-13	29	-1	0.7	12
C=CCN(c1ccc(C(=O)NCCc2ccccc2)cc1)S(C)(=O)=O	1.1	.	10	3	0.9	-10
CCN(CC)c1ccc(NC(=O)c2ccc(Br)o2)cc1	1.1	-3	52*	7	0.5	-9
COc1ccc(OC)c(CCNC(=O)Cn2sc3nc(C)cc(C)c3c2=O)c1	0.4	-9	22	5	0.8	65*
